pEC50, pIC50: −log10 of the molar value. Where “and” joins values, the source holds several entries; their conditions need not be identical. Equal values may be shown once.

Test [1] has as its system HL-60. The test can be described thus: Differentiation activity was determined by evaluation of NBT reduction activity of HL-60 cells, % of NBT positive cells determined. It is filed as functional, Homo sapiens. In a few lines: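 HL-60 grown 2 days with or without compound at 0.25 μM. Cultures then given 0.1% NBT, stimulated with 0.4 μM PMA and incubated 30 min at 37 °C. At least 200 cells scored microscopically. % NBT-positive cells taken as stained/total, minus the untreated-culture value. Three independent experiments.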

Another test relates to 3LLD122. In words: Concentration required to inhibit the colony formation of lung carcinoma (3LLD122) cell lines by 50%. It is filed as functional, cell-based. Conditions: Mus musculus. Summed up:
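Murine 3LLD122 (highly metastatic 3LL subclone) grown in RPMI with 10% FCS and 2 mM glutamine at 37 °C, 5% CO2. Compounds added to the upper layer of a semisolid agar bilayer. Aggregates of >20 cells scored as colonies after 7 days by inverted microscope. Drugs in DMSO at 1:1000 dilution (final DMSO ≤0.1%).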

Test [2] concerns HL-60. In words: In vitro for the differentiation induction activity determined in the human myeloid leukemic cell line HL-60. It is filed as functional. Particulars: read-out: ED50 (the source's name). Summed up: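 HL-60 treated 4 days. NBT reduction measured with 0.1% NBT plus 0.4 μM PMA for 30 min at 37 °C, scoring ≥200 cells, with the untreated background subtracted. ED50 is the concentration giving half-maximal NBT reduction, obtained by linear regression and averaged over three independent experiments.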

A further test has as its system MIA PaCa-2. The test can be described thus: Concentration required to inhibit the colony formation of pancreatic human (PACA) cell lines by 50%. It is filed as functional, cell-based. In a few lines:
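PaCa2 single-cell suspensions plated at 400 cells per 60-mm dish. Drug exposure began 24 h after plating. Colonies formed over 7-12 days, then were MeOH-fixed, Giemsa-stained, counted and compared with untreated control. Triplicate assays. Drugs in DMSO, final ≤0.1%.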

With `CC1=C(/C=C/C(C)=C/C=C/C(C)=C/C(=O)OCOC(=O)C(C)C)C(C)(C)CCC1`, the NBT positive cells in the test on HL-60 [1] is 48% and 54% and 49%.
The same measure, in the same setting: then `CC1=C(/C=C/C(C)=C/C=C/C(C)=C/C(=O)OCOC(=O)C(C)(C)C)C(C)(C)CCC1`, with 13% and 21% and 17%; and `CCC(=O)OCOC(=O)/C=C(C)/C=C/C=C(C)/C=C/C1=C(C)CCCC1(C)C`, with 60% and 56% and 57%.
As for `CCCC(=O)OCOC(=O)/C=C(C)/C=C/C=C(C)/C=C/C1=C(C)CCCC1(C)C`, the negative-log IC50 (pIC50) was 5.35 in the test on 3LLD122 and 5.40 with MIA PaCa-2. Further, the pEC50 with HL-60 [2] is 7.51. Also, in the test with HL-60 [1], the NBT positive cells was 72% and 74% and 78%.
As to `CCCC(=O)OCOC(=O)C(C)(C)C` [AN-9], the pIC50 with 3LLD122 is 4.46; in the test with MIA PaCa-2 it was 4.52.
Turning to `CCCC(=O)O` [BUTYRIC ACID], the results for the pIC50 in the test on 3LLD122 and in the test on MIA PaCa-2 were less than 3.00 and 3.60, respectively. In addition, the pEC50 in the test on HL-60 [2] was 3.55.
In the case of `CC1=C(/C=C/C(C)=C/C=C/C(C)=C/C(=O)O)C(C)(C)CCC1` [TRETINOIN], the pIC50 with 3LLD122 was 4.48; in the test on MIA PaCa-2, 5.02. In addition, in the test on HL-60 [2], the pEC50 is 5.90. The NBT positive cells in the test with HL-60 [1] is 21% and 30% and 22%.

The values above are taken from ChEMBL document CHEMBL1133463, “Novel mutual prodrug of retinoic and butyric acids with enhanced anticancer activity” (J Med Chem, 2000).
